Calls of active or inactive are those of the source. The rule behind the calls is not given here.
Key:
PANC-1 [1] = test: Antiausteritic activity against human PANC1 cells in nutrient-deprived medium measured after 24 hrs by WST8 assay; type: functional
Summary of the method: (§1)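 Cells kept in DMEM with 10% FBS at 37 °C, 5% CO2. Seeded at 1.5 × 10^4 cells/well in DMEM for 24 h, washed twice with PBS, then exposed 24 h to serially diluted samples in DMEM or nutrient-deprived medium (NDM). Viability by WST-8 (3 h, A450) from three-well means. PC50 is the concentration killing 50% of cells in NDM without toxicity in DMEM.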

MIA PaCa-2 [2] = test: Antiausteritic activity against human MIAPaCa2 cells in nutrient-deprived medium measured after 24 hrs by WST8 assay; type: functional; summary of the method: as §1
PSN1 [3] = test: Antiausteritic activity against human PSN1 cells in nutrient-deprived medium measured after 24 hrs by WST8 assay; type: functional; summary of the method: as §1
PANC-1 [4] = test: Cytotoxicity against human PANC1 cells in DMEM measured after 24 hrs by WST8 assay; type: cell-based; conditions: panc-1, 24 h; summary of the method: as §1
MIA PaCa-2 [5] = test: Cytotoxicity against human MIAPaCa2 cells in DMEM measured after 24 hrs by WST8 assay; type: cell-based; conditions: mia paca-2, 24 h; summary of the method: as §1
PSN1 [6] = test: Cytotoxicity against human PSN1 cells in DMEM measured after 24 hrs by WST8 assay; type: cell-based; conditions: psn1, 24 h; summary of the method: as §1
PANC-1 [7] = test: Antiausteritic activity against human PANC1 cells in nutrient deprived medium assessed as induction of morphological changes at 6.25 to 25 uM after 24 hrs by ethidium bromide/acridine orange staining based microscopic method; type: functional, cell-based
Summary of the method: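 PANC-1 (2 × 10^5) seeded in 30 mm dishes overnight, washed twice with PBS, treated in NDM for 24 h in humidified CO2 incubator. Acridine orange/ethidium bromide double stain, 15 min in the dark. Fluorescence (red/green) and phase-contrast imaging at 20× objective.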

PANC-1 [8] = test: Antiausteritic activity against human PANC1 cells in nutrient deprived medium assessed as cell death at 25 uM after 24 hrs by ethidium bromide/acridine orange staining based microscopic method relative to control; type: functional
Summary of the method: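 PANC-1 cells seeded at 2 × 10^5 per 30 mm dish, attached overnight, PBS-washed twice, then exposed to compound in nutrient-deprived medium (NDM) for 24 h in humidified CO2 incubator. Acridine orange/ethidium bromide double stain added 15 min in dark; fluorescence (red/green) and phase-contrast images taken at 20× objective; red-fluorescing, morphologically altered cells scored as dead.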

PANC-1 [9] = test: Antiausteritic activity against human PANC1 cells in nutrient deprived medium assessed as cell shrinkage at 10 uM measured every 10 mins […] by phase contrast microscopic method; type: functional, cell-based
Summary of the method: (§2)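 PANC-1 (2 × 10^5) attached overnight in complete medium, washed twice with PBS, treated with 10 μM in NDM. Held in a stage-top incubator at 37 °C, 5% CO2. Phase-contrast images taken every 10 min for 24 h.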

PANC-1 [10] = test: Antiausteritic activity against human PANC1 cells in nutrient deprived medium assessed as plasma blebbing at 10 uM measured every 10 mins […] by phase contrast microscopic method; type: functional, cell-based; summary of the method: as §2
PANC-1 [11] = test: Antiausteritic activity against human PANC1 cells in nutrient deprived medium assessed as cell death at 10 uM measured every 10 mins for 24 hrs by phase contrast microscopic method; type: functional, cell-based; summary of the method: as §2
PANC-1 [12] = test: Antimigratory activity in human PANC1 cells in DMEM assessed as cell migration at 10 uM after 24 hrs by wound healing assay (reference value: 95%); type: functional
PANC-1 [13] = test: Inhibition of colony formation in human PANC1 cells in DMEM at 12.5 uM after 10 days by crystal violet staining based assay; type: functional, cell-based
Summary of the method: (§3)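 PANC-1 at 500 cells/well in DMEM, attached 24 h at 37 °C, 5% CO2. Treated with 12.5 or 25 μM in DMEM and grown 10 days. Cells washed with PBS, fixed with 4% formaldehyde, stained 15 min with crystal violet. Colony area measured; three replicates.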

PANC-1 [14] = test: Inhibition of colony formation in human PANC1 cells in DMEM at 25 uM after 10 days by crystal violet staining based assay relative to control; type: functional; conditions: PANC-1, 240 h; summary of the method: as §3
PANC-1 [15] = test: Reduction in total AKT expression in human PANC1 cells in nutrient deprived medium at up to 5 uM measured within 6 hrs by Western blot analysis; type: functional, cell-based
Summary of the method: (§4)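 PANC-1 cells treated in nutrient-deprived medium. Proteins resolved by SDS-PAGE and transferred to PVDF. Membranes blocked, washed in PBS with 0.1% Tween 20, and incubated overnight with primary antibodies against p-Akt, Akt, p-mTOR and mTOR. GAPDH served as loading control.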

Homo sapiens = species on record: Homo sapiens; test: Inhibition of AKT/mTOR signaling in human PANC1 cells in nutrient deprived medium assessed as effect on mTOR phosphorylation up to 5 uM measured within 6 hrs by Western blot analysis; type: cell-based; summary of the method: as §4
PANC-1 [16] = test: Antiausteritic activity against human PANC1 cells in nutrient deprived medium assessed as disintegration of cell organelles at 10 uM measured every 10 mins for 24 hrs by phase contrast microscopic method; type: functional, cell-based; summary of the method: as §2

| SMILES | PC50 (PANC-1 [1]) | PC50 (MIA PaCa-2 [2]) | PC50 (PSN1 [3]) | Activity (PANC-1 [4]) | Activity (MIA PaCa-2 [5]) | Activity (PSN1 [6]) | Activity (PANC-1 [1]) | Activity (MIA PaCa-2 [2]) | Activity (PSN1 [3]) | Activity (PANC-1 [7]) | Activity (PANC-1 [8]) | Activity (PANC-1 [9]) | Activity (PANC-1 [10]) | Activity (PANC-1 [11]) | Activity (PANC-1 [12]) | inhibition (PANC-1 [13]) | inhibition at 25 µM (PANC-1 [14]) | Activity (PANC-1 [15]) | inhibition (Homo sapiens) | Activity (PANC-1 [16]) |
| --- | --- | --- | --- | --- | --- | --- | --- | --- | --- | --- | --- | --- | --- | --- | --- | --- | --- | --- | --- | --- |
| O=c1ccc2ccc(O)cc2o1 [UMBELLIFERONE] | >100 µM | >100 µM | >100 µM | Non-Toxic | Non-Toxic | Non-Toxic |  |  |  |  |  |  |  |  |  |  |  |  |  |  |
| CC(C)=CCOc1c2ccoc2cc2oc(=O)ccc12 [ISOIMPERATORIN] | 41.2 µM | 37.2 µM | 41.7 µM | Non-Toxic | Non-Toxic | Non-Toxic |  |  |  |  |  |  |  |  |  |  |  |  |  |  |
| C/C(=C\COc1c2ccoc2cc2oc(=O)ccc12)CC[C@@H](O)C(C)(C)O | 76.5 µM | 49.4 µM | 76.1 µM | Non-Toxic | Non-Toxic | Non-Toxic |  |  |  |  |  |  |  |  |  |  |  |  |  |  |
| CC(C)=CCC/C(C)=C/COc1c2ccoc2cc2oc(=O)ccc12 [BERGAMOTTIN] | 4.6 µM | 2.2 µM | 9.4 µM | Non-Toxic | Non-Toxic | Non-Toxic | Dose-dependent effect | Dose-dependent effect | Dose-dependent effect | Active | 100% | Active | Active | Active | 30% | Active | 100% | Active | Active | Active |
| COc1cc(C[C@H]2C(=O)OC[C@@H]2Cc2ccc(OC)c(OC)c2)ccc1O [ARCTIGENIN] | 0.7 µM | 1.9 µM | 0.7 µM |  |  |  |  |  |  |  |  |  |  |  |  |  |  |  |  |  |
| COC(C)(C)[C@H](O)CC/C(C)=C/COc1c2ccoc2cc2oc(=O)ccc12 | 37.8 µM | 37.1 µM | 37.8 µM | Non-Toxic | Non-Toxic | Non-Toxic |  |  |  |  |  |  |  |  |  |  |  |  |  |  |
| CC(C)(O)[C@H](O)COc1c2ccoc2cc2oc(=O)ccc12 [OXYPEUCEDANIN HYDRATE] | 41.2 µM | 79.4 µM | 89.7 µM | Non-Toxic | Non-Toxic | Non-Toxic |  |  |  |  |  |  |  |  |  |  |  |  |  |  |
| C=C(C)[C@@H](O)COc1c2ccoc2cc2oc(=O)ccc12 | 86.6 µM | >100 µM | >100 µM | Non-Toxic | Non-Toxic | Non-Toxic |  |  |  |  |  |  |  |  |  |  |  |  |  |  |
| COC(C)(C)[C@H](O)COc1c2ccoc2cc2oc(=O)ccc12 | 89.6 µM | 87 µM | 89.7 µM | Non-Toxic | Non-Toxic | Non-Toxic |  |  |  |  |  |  |  |  |  |  |  |  |  |  |
| CO[C@@H](COc1c2ccoc2cc2oc(=O)ccc12)C(C)(C)O | 18.8 µM | 51.1 µM | 40.6 µM | Non-Toxic | Non-Toxic | Non-Toxic |  |  |  |  |  |  |  |  |  |  |  |  |  |  |
| CC1(C)O[C@H]1COc1c2ccoc2cc2oc(=O)ccc12 [OXYPEUCEDANIN] | 76.5 µM | 38 µM | 74.6 µM | Non-Toxic | Non-Toxic | Non-Toxic |  |  |  |  |  |  |  |  |  |  |  |  |  |  |
